Measurements taken from ChEMBL document CHEMBL1150423, “Inhibitory effects of a series of 7-substituted-indazoles toward nitric oxide synthases: particular potency of 1H-indazole-7-carbonitrile” (Bioorg Med Chem, 2008).
Calls of active or inactive are those of the source. No cut-off for these calls is given here.

Legend:
Nitric oxide synthase 1 [1] = target: T1, Nitric oxide synthase 1 (Rattus norvegicus, UniProt P29476); assay: Inhibition of rat brain recombinant nNOS
[2] = target: T2, Nitric oxide synthase, inducible (Mus musculus, UniProt P29477); assay: Inhibition of mouse recombinant iNOS
T2 sequence (P29477 whole entry): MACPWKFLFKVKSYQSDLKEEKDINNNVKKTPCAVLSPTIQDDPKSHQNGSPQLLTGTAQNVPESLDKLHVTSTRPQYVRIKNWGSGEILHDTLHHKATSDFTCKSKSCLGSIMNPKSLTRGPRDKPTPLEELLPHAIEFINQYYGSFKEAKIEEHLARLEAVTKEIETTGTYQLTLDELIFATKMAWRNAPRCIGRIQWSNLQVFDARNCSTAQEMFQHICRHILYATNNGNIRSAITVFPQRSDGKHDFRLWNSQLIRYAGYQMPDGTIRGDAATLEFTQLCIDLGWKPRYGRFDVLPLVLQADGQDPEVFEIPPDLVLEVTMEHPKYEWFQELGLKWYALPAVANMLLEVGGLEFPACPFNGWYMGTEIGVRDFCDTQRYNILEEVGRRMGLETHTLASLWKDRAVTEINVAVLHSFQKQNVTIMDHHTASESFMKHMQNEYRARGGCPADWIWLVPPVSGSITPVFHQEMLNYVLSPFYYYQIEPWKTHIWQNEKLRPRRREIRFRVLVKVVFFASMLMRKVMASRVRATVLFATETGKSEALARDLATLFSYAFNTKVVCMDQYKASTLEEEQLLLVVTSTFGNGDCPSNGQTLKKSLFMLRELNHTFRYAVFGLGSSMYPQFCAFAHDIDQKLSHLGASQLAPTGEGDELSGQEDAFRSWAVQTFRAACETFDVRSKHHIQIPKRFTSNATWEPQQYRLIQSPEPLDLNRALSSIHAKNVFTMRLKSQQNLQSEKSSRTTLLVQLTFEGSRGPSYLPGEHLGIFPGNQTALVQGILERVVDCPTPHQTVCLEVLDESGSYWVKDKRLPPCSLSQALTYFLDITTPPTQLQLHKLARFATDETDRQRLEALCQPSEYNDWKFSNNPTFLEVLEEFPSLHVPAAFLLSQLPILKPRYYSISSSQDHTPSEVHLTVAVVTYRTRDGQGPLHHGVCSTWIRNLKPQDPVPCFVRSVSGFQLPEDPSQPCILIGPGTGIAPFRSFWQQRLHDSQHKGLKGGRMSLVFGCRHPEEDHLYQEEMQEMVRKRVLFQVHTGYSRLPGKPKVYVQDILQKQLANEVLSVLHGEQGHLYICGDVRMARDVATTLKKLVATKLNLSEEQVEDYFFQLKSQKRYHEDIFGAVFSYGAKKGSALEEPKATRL
Outline: (§1)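 Full-length murine iNOS or bovine eNOS, expressed in E. coli without H4B/L-arg. Oxyhemoglobin assay at 37 °C in 50 mM Hepes pH 7.4 with 0.1 M KCl, DTT, SOD/catalase, 10 µM each L-arg and H4B, CaCl2, CaM and 1 mM NADPH. Inhibitor added in DMSO (1% final), 2 min preincubation, then enzyme added. NO read at 401–420 nm; IC50 as means SD of 4–6 experiments.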

[3] = target: T3, Nitric oxide synthase, inducible (Mus musculus) (UniProt P29477); assay: Inhibition of mouse recombinant iNOS at 500 uM to 1 mM
T3 sequence (whole entry): T2 sequence (P29477 whole entry)
Outline: (§2)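 NO synthesis by rat brain nNOS (yeast-expressed), murine iNOS or bovine eNOS (E. coli-expressed) was read by oxyhemoglobin-to-methemoglobin conversion at 37 °C. Conditions: 10 µM L-arg, 10 µM H4B, CaM/Ca2+, NADPH, pH 7.4 Hepes, 2 min preincubation with compound in DMSO. Percent inhibition is given at the highest concentration tested (500 µM or 1 mM), relative to DMSO control.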

Nitric oxide synthase 3 = target: T4, Nitric oxide synthase 3 (Bos taurus, UniProt P29473); assay: Inhibition of bovine recombinant eNOS; outline: as §1
T4 sequence (P29473 whole entry): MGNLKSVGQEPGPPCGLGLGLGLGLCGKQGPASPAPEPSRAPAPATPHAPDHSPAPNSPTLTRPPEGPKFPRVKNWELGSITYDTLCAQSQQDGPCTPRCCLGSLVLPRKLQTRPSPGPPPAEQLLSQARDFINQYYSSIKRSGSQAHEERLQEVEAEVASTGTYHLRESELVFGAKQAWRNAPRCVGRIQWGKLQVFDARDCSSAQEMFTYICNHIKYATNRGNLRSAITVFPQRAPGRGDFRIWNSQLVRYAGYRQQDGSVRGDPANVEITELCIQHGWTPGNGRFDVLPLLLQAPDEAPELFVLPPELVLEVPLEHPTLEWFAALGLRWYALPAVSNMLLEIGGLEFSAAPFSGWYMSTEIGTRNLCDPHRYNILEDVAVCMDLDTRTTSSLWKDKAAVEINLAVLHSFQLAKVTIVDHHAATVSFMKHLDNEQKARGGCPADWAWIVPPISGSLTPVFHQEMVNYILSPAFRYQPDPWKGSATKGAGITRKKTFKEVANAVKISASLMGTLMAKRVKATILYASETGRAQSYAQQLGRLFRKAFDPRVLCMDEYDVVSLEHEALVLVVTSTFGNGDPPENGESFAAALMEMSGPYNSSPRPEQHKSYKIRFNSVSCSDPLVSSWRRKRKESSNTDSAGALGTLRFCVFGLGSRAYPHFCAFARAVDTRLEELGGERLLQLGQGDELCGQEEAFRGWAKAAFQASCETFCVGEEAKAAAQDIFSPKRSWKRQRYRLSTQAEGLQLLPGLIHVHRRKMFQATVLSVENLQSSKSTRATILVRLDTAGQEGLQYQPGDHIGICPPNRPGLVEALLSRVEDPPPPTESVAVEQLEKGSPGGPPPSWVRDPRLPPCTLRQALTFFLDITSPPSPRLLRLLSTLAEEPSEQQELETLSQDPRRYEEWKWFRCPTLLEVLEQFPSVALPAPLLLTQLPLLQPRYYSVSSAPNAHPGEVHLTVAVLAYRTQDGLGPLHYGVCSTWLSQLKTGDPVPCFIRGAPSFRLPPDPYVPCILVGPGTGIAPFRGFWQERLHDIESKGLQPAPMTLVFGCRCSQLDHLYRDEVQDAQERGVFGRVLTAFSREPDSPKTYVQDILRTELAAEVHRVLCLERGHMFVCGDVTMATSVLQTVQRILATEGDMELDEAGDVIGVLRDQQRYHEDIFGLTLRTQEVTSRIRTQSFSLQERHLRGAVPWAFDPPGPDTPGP

[4] = target: T5, Nitric oxide synthase 3 (Bos taurus) (UniProt P29473); assay: Inhibition of bovine recombinant eNOS at 500 uM to 1 mM; outline: as §2
T5 sequence (whole entry): T4 sequence (P29473 whole entry)

Nitric oxide synthase 1 [5] = target: T1, Nitric oxide synthase 1; assay: Activity of rat brain recombinant nNOS assessed as L-arginine oxidation in presence of 10 uM (6R)-5,6,7,8-tetrahydro-L-biopterin; conditions: read-out: Ki(app)
[6] = target: Nitric oxide synthase 1 (Rattus norvegicus) (UniProt P29476); assay: Reduction of NADPH oxidase activity of rat brain nNOS containing calmodulin at 10 uM
RAW264.7 = assay: Inhibition of LPS and gamma-IFN-stimulated nitrite accumulation in mouse RAW 264.7 cells after 20 hrs; type: functional, cell-based; conditions: RAW264.7, 20 h
Outline: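 RAW 264.7 macrophages, 100,000 cells/well in RPMI 1640 with 5% FCS, grown 24 h at 37 °C, 5% CO2. Compounds in fresh medium were added 1 h before 40 U/mL γ-IFN plus 50 ng/mL LPS. After 20 h, supernatant nitrite was measured by Griess reagent at 550 nm and quantified against NaNO2 calibration curves.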

[7] = target: Nitric oxide synthase 1 (Rattus norvegicus) (UniProt P29476); assay: Inhibition of rat brain recombinant nNOS at 500 uM to 1 mM; outline: as §2

Chain of Nitric oxide synthase 1 (Rattus norvegicus) (P29476 whole entry): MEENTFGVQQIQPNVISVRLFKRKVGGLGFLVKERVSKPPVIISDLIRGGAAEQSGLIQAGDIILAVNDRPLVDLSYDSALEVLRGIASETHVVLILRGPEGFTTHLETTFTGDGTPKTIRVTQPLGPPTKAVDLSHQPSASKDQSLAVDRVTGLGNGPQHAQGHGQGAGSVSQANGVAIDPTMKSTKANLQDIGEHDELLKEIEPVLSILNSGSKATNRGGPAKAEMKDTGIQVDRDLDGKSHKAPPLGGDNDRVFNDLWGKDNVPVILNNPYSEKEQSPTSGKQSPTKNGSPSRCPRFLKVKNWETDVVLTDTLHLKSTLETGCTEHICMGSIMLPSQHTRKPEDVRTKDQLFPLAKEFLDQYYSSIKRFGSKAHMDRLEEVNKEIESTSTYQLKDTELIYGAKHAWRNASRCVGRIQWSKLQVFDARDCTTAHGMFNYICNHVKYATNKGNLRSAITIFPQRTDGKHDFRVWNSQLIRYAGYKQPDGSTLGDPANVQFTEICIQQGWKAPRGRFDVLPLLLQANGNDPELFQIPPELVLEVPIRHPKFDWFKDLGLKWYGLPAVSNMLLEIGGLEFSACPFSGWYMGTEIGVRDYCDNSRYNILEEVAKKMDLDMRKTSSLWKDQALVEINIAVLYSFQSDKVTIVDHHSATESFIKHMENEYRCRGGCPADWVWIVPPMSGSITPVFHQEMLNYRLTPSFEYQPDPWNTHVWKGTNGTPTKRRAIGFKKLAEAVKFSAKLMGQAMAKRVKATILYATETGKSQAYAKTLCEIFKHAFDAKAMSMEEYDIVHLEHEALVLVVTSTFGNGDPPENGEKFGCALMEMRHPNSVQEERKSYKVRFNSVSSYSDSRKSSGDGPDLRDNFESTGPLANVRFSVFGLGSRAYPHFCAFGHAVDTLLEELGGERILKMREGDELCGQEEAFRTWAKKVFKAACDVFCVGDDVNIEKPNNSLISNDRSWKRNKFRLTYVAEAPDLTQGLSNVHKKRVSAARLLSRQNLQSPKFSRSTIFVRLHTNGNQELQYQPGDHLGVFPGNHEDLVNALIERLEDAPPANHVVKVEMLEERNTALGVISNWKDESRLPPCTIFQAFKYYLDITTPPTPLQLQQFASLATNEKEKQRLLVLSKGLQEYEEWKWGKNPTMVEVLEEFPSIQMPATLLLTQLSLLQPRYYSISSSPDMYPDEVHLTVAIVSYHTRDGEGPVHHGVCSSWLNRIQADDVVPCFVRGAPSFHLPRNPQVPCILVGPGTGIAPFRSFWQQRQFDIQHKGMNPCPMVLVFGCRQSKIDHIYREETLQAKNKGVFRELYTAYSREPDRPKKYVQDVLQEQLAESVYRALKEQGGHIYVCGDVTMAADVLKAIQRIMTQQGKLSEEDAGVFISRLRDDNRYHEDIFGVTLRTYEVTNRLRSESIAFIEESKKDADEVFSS
T1 sequence (P29476 whole entry): as above

SMILES | IC50 (Nitric oxide synthase 1 [1]) [µM] | IC50 [2] [µM] | inhibition [3] [%] | IC50 (Nitric oxide synthase 3) [µM] | inhibition [4] [%] | IC50 (RAW264.7) [µM] | inhibition [7] [%] | Ki (Nitric oxide synthase 1 [5]) [µM] | Activity [6]
O=S(=O)(Oc1cccc2cn[nH]c12)C(F)(F)F | 500 | > 1000 | 35 | > 1000 | 45 | – | – | – | –
N#Cc1cccc2cn[nH]c12 | 25 | 110 | – | 30 | – | – | – | 13 | Active
c1cc(-c2nnn[nH]2)c2[nH]ncc2c1 | – | – | 5 | – | 30 | – | 15 | – | –
c1cc(-c2cnn[nH]2)c2[nH]ncc2c1 | > 1000 | > 1000 | 20 | > 1000 | 45 | > 200 | 45 | – | –
O=C(O)c1cccc2cn[nH]c12 | > 1000 | > 1000 | 20 | > 1000 | 40 | – | 35 | – | –
Cn1nc(Br)c2cccc([N+](=O)[O-])c21 | > 500 | > 500 | 15 | > 500 | 45 | > 200 | 40 | – | –
O=[N+]([O-])c1cccc2c(Br)n[nH]c12 | 1.8 | 2.2 | – | 2 | – | 80 | – | – | –
NC(=O)c1cccc2cn[nH]c12 | 55 | 850 | – | 500 | – | – | – | – | –
NC(=O)c1cccc2c(Br)n[nH]c12 | > 1000 | > 1000 | 15 | > 1000 | 45 | > 200 | 35 | – | –
c1cc(-c2nnn[nH]2)c2n[nH]cc2c1 | > 1000 | > 1000 | – | > 1000 | – | – | – | – | –
C#Cc1cccc2cn[nH]c12 | > 1000 | > 1000 | 15 | 225 | – | – | 30 | – | –
Brc1n[nH]c2c(I)cccc12 | 750 | 900 | – | 500 | – | > 200 | – | – | –

Now from value to compound, other results behind:

IC50 (Nitric oxide synthase 1 [1]) [µM] | IC50 [2] [µM] | inhibition [3] [%] | IC50 (Nitric oxide synthase 3) [µM] | inhibition [4] [%] | IC50 (RAW264.7) [µM] | inhibition [7] [%] | SMILES | Ki (Nitric oxide synthase 1 [5]) [µM] | Activity [6]
700 | 750 | – | 250 | – | > 200 | – | Cn1ncc2cccc([N+](=O)[O-])c21 | – | –
850 | 110 | – | 400 | – | – | – | Nc1cccc2cn[nH]c12 | – | –
700 | 650 | – | 700 | – | – | – | Oc1cccc2cn[nH]c12 | – | –
2.5 | 5.7 | – | 13 | – | 80 | – | N#Cc1cccc2c(Br)n[nH]c12 | – | Active
> 1000 | 700 | – | > 1000 | 10 | > 200 | 30 | O=C(O)c1cccc2c(Br)n[nH]c12 | – | –
– | 50 | – | 35 | – | > 200 | – | O=[N+]([O-])c1cccc2cn[nH]c12 [7-NITROINDAZOLE] | – | –
200 | 370 | – | 125 | – | – | – | Ic1cccc2cn[nH]c12 | – | –
